Laboratory results from ChEMBL document CHEMBL2412984, “Indole derivatives as dual-effective agents for the treatment of neurodegenerative diseases: synthesis, biological evaluation, and molecular modeling studies” (Bioorg Med Chem, 2013).
The source made the active and inactive calls. No cut-off for these calls is given here.

Tests used:
[1] = Antioxidant activity assessed as inhibition of ABTS free radical generation at 17 uM after 20 mins by UV spectrophotometric analysis relative to control; assay type: functional
Summary of the method: (§1)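 ABTS radical cation formed by mixing ABTS diammonium salt (96 mg) and potassium persulfate (33 mg) in 25 mL 0.1 M phosphate buffer pH 7.0, then left in the dark at room temperature for 16 h before use. Samples made fresh as 2 mM stocks in methanol/phosphate buffer 1:1 and assayed in triplicate. Absorbance read at 734 nm; %I = (A_blank − A_sample)/A_blank.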

[2] = Antioxidant activity assessed as inhibition of ABTS free radical generation after 20 mins by UV spectrophotometric analysis relative to control; assay type: functional; summary of the method: as §1
[3] = target: Glutamate receptor ionotropic, NMDA 2B (Rattus norvegicus, UniProt Q00960); experiment: Displacement of [3H]-ifenprodil from Wistar rat cerebral cortex GluN2B after 120 mins; assay type: tissue-based
Summary of the method: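 Membranes from cerebral cortices of male Wistar-derived rats (175 g) prepared in Tris–HCl pH 7.4. A 5 mg aliquot was incubated with 2 nM [3H]ifenprodil plus 5 μM GBR-12909, which blocks non-polyamine-sensitive sites, for 120 min at 4 °C. Nonspecific binding defined with 10 μM ifenprodil. Membranes filtered, washed and counted. Three test concentrations run in duplicate.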

[4] = Antioxidant activity assessed as inhibition of ABTS free radical generation at 33 uM after 20 mins by UV spectrophotometric analysis relative to control; assay type: functional
Summary of the method: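 ABTS radical cation was generated from ABTS diammonium salt and potassium persulfate in 0.1 M phosphate buffer, pH 7.0, and left in the dark at room temperature for 16 h before use. Sample stocks (2 mM) were freshly prepared in methanol/phosphate buffer 1:1 and tested in triplicate. Absorbance was read at 734 nm, with inhibition calculated as %I = (A_blank − A_sample)/A_blank.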

Sequence of Glutamate receptor ionotropic, NMDA 2B (Q00960 whole entry): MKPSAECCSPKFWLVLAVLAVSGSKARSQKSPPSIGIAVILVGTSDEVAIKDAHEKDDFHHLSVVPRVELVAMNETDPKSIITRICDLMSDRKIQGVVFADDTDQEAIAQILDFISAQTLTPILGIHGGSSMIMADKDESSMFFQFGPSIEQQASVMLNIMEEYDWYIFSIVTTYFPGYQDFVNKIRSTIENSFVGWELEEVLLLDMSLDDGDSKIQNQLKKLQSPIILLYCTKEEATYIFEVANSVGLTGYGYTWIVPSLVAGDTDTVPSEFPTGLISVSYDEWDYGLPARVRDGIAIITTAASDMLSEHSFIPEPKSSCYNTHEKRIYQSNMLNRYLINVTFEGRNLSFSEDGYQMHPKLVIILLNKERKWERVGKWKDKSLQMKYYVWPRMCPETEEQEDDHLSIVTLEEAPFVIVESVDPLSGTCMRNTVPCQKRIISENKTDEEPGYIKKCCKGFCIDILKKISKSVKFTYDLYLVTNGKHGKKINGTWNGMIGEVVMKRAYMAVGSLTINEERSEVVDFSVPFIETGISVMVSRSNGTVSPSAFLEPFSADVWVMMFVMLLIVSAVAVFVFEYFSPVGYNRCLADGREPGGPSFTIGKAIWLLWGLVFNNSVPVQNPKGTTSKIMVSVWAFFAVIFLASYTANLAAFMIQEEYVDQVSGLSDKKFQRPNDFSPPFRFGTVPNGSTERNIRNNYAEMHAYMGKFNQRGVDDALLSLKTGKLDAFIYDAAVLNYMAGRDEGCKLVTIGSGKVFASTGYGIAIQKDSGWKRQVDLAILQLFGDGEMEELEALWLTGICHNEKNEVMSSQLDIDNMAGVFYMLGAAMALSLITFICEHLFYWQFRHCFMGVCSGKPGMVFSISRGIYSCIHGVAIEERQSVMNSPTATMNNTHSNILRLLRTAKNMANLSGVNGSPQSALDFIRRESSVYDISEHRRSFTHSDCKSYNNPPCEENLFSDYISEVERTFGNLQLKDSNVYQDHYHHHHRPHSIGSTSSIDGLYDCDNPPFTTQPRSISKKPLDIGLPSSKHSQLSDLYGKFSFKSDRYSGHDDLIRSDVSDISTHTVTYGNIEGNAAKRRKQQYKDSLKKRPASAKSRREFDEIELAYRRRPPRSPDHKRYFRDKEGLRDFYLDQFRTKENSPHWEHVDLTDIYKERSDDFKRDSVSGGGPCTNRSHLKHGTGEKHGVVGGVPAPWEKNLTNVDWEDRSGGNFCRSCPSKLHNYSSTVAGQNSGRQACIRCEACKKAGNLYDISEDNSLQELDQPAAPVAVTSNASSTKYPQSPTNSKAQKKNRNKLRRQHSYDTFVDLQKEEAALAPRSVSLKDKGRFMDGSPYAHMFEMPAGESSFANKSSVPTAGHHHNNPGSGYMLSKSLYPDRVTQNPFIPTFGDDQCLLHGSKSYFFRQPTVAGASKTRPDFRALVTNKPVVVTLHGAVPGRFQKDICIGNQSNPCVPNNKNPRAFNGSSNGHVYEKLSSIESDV

Compound	inhibition [1]	inhibition [2]	IC50 [3] [nM]	inhibition [4] [%]
O=C(C(=O)N1CCC(Cc2ccccc2)CC1)c1c[nH]c2cc(O)ccc12	70.7%	Dose-dependent effect	–	–
O=C(NC1CCN(CC(=O)c2c[nH]c3ccc(O)cc23)CC1)c1ccc(O)c(O)c1	> 94.1%	Dose-dependent effect	660	–
O=C(CN1CCC(Cc2ccccc2)CC1)c1c[nH]c2cc(O)ccc12	> 93.9%	Dose-dependent effect	–	–
O=C(CN1CCC(Cc2ccccc2)CC1)c1c[nH]c2ccc(O)cc12	> 92.1%	Dose-dependent effect	–	–
c1ccc2[nH]ccc2c1	inactive	–	–	25
O=C(O)/C=C/c1ccc(O)c(O)c1	71.5%	–	–	–
COc1ccc2[nH]ccc2c1	inactive	–	–	47.6
O=C(O)c1cc(O)c(O)c(O)c1	> 94.1%	–	–	–
O=C(C(=O)N1CCC(Cc2ccccc2)CC1)c1c[nH]c2ccc(O)cc12	80.1%	Dose-dependent effect	–	–
